# SKN-1 inh = blocks SKN-1 activity in C. elegans; C. elegans VP596 Pgst-4::GFP/RFP ratio, acrylamide-induced, 24 h; AID 624304; inhibition, % at 21.8 µM; actives 0.49% (n = 360,000);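 active = interference check ratio from 0.5 to 1.5 plus GFP to RFP signal ratio inhibition reaching or exceeding a fixed threshold, cut at about 30% in these data, passing the limit was not always enough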
# PABP FP inh = PABP-poly(A) binding inhibition; P11940; PABP-poly(A) RNA binding, fluorescence polarization; calls only at 35 µM; actives 1% (n = 290,000);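 also: calls also rest on retests at 20 µM and on dose response follow-up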
# Target sequence (P11940 whole entry, looked up): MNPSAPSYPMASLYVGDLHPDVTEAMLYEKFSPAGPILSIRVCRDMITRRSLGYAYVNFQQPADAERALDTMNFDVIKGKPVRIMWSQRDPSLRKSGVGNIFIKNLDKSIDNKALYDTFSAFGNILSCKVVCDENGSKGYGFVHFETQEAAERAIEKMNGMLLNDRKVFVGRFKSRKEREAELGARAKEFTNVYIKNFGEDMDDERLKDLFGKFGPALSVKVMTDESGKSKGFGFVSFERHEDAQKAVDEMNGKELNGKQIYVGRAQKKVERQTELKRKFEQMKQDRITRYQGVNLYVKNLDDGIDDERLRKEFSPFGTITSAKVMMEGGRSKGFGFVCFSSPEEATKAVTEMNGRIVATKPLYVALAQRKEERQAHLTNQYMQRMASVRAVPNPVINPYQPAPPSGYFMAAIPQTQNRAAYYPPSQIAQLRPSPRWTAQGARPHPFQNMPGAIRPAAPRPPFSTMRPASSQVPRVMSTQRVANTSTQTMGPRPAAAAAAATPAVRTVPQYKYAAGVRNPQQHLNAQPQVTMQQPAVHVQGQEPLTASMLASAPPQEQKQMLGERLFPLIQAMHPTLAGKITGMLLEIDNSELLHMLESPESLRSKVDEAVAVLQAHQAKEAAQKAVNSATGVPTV
# MT1-MMP act inh = inhibitors of human MT1-MMP activation | P50281 | HT1080 RFP-PRO-GFP cells, GFP/RFP ratio fluorescence, overnight; percent of plate control window, DMSO zero | GFP/RFP ratio change, % at 20 µM | actives 0.061% (n = 360,000) | AID 651647;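 active = GFP/RFP ratio change of at least 30% with cell ATP level not reduced by more than half and red fluorescence within 50% of control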
#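 Material: RFP-PRO-GFP reporter HT1080 cells. Dosing: single-point 20 µM compound, 1% DMSO. Controls: DMSO and RFP-L50D-GFP cell wells. Timing: cells overnight before dosing, compound overnight, 37 °C, 5% CO2. Measure: GFP/RFP fluorescence ratio.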
# MLLE-PAM2 inh = blocks PAM2 peptide binding to the PABP1 MLLE domain. AID 588489. P11940. actives 0.36% (n = 360,000). GST-MLLE / FITC-PAM2 fluorescence polarization. inhibition, % at 20 µM; in the data active = inhibition above about 35%, passing the limit was not always enough;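 also: plate controls were DMSO wells with GST-MLLE for no effect and wells lacking GST-MLLE protein for full effect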
# eIF4H inh = inhibitors of RNA binding by human eIF4H. inhibition, % at 35 µM. actives 0.94% (n = 290,000). eIF4H fluorescence polarization binding assay. Q15056;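 also: calls also rest on retests at 20 µM and on dose response follow-up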
# * hit, by the source's call; i = inactive; ? = inconclusive; · = not tested or not shown; + = active, no number. Compounds with a hit are over-represented: about 1.8% of the library has one in this group of screens. Unless noted, no rule for the calls is given here.
SMILES,SKN-1 inh,PABP FP inh,MT1-MMP act inh,MLLE-PAM2 inh,eIF4H inh
COc1nccnc1NS(=O)(=O)c1ccc(NC(=S)NC(=O)c2ccc(F)cc2)cc1,3,i,-4,49*,-4
CN1CCC(N(C)C(=O)c2sc3cc(F)ccc3c2Cl)CC1,20,i,0,18,1
O=C1NNC(c2ccccc2)=N/C1=C\c1ccco1,18,+,-6,-1,40
Cc1ccc(CS(=O)Cc2ccc(C(=O)NCc3ccccc3Br)o2)cc1 (stereo unspecified),-4,i,2,-4,-10
NC(=O)CSc1nnc(-c2ccco2)n1-c1ccc(F)cc1,2,·,0,2,·
NC(=O)c1cccc2c1-c1ccccc1/C2=N/NC(N)=S,6,i,5,39*,-12
N#Cc1ccsc1NC(=O)c1cccc(-n2cnnn2)c1,24,+,-1,-83,67
COc1ccc(NC(=O)C2(C)Cc3c(-c4ccc(C(N)=O)cc4)ccnc3O2)cn1 (stereo unspecified),10,·,-3,31,·
CN1/C(=C\C(=O)CSc2nnc(N)s2)C(C)(C)c2ccccc21,14,i,7,-9,42
COCCn1c(C)cc(C(=O)CSc2nnc(-c3cccnc3)n2-c2ccccc2F)c1C,6,+,-9,-60,130
COC(=O)CNC(=O)CN1c2cccc3cccc(c23)S1(=O)=O,-1,+,4,-7,?
CC(C)Cc1ccc(C2=CSC3=NCCN23)cc1,6,·,-5,-8,·
CN(Cc1ccccc1)C(=O)C1CCN(S(=O)(=O)c2ccc3nc4c(c(C(=O)O)c3c2)CCCC4)CC1,10,i,-4,-6,66*
COc1cccc(OC)c1NC(=O)C1CCCN1C(=O)Nc1cccc(Cl)c1 (stereo unspecified),9,i,2,5,2
Cc1ccc(-c2csc3ncn(CC#N)c(=O)c23)cc1C,17,+,1,-10,54*
CC1C2C(c3ccccc3)N(C)C(=O)N(C)C2N(C)C(=O)N1C (stereo unspecified),3,+,-1,21,57*
c1ccn2cc(-c3ccc4c(c3)OCO4)cc2c1,10,i,1,-10,64*
O=C(Nc1ccccc1)c1sc(N2CCOCC2)nc1-c1ccccc1,-2,+,-1,-2,+
CC1(C(=O)NCC(F)(F)F)CCN1C(=O)Cc1ccc(-c2ccccc2)cc1 (stereo unspecified),-2,·,4,13,·
CSc1nc(N(C)CCO)c2sc3nc(-c4ccco4)c4c(c3c2n1)CCC4,0,+,21,9,79*
O=C1N=C(N2C=CC(=C3C=CNC=C3)C=C2)/C(=C/N=NC(=O)c2ccccc2O)S1,8,·,-9,48*,·
NS(=O)(=O)c1ccc(-c2ccc(/C=N/NC(=O)c3ccccc3O)o2)cc1,3,i,-3,7,2
Oc1[nH]c(=S)sc1/C=C1\C(c2ccccc2)=Nc2ccccc21,25,i,-69,-138,57*
CN(C)c1nc(N)c(C#N)c(C#N)c1C#N,-8,·,-4,-3,·
Cc1[nH]n(-c2ccccc2)c(=O)c1/C=N/c1ccccn1,51*,i,2,11,-9
SMILES,SKN-1 inh,PABP FP inh,MT1-MMP act inh,MLLE-PAM2 inh,eIF4H inh
Cc1nn(-c2ccc(F)cc2)c2sc(C(=O)N3CCCCCC3)cc12,48*,i,-5,9,1
Cc1cc(C)n(NC(=S)NC2CCCCC2)c(=O)c1C#N,6,i,-3,45*,-2
COc1ccc(Nc2nc(N)nc(CSc3nccn3C)n2)cc1,5,i,2,15,90*
CCC(CC)COC(=O)C(C#N)c1nc2ccccc2nc1N1CCN(CC)CC1 (stereo unspecified),9,+,-20,-7,81*
Cc1cn([C@H]2C[C@H](O)[C@@H](CNC/C=C/c3ccccc3[N+](=O)[O-])O2)c(=O)[nH]c1=O,17,·,-4,-1,·
COc1ccc(C=C2CCc3ccccc3C2=O)cc1,8,·,2,12,·
COc1ccc(-c2ccnc3nc(-n4cccc4)nn23)cc1,19,i,1,-10,-9
C=CCNC(=S)NS(=O)(=O)c1cccs1,-1,i,0,44*,-4
CC(=O)Nc1ccc(N/C=C/C(=O)c2ccco2)cc1,0,i,-5,-22,-1
CN(N=Nc1ccc([N+](=O)[O-])cc1)c1ccccc1,-2,i,0,92,?
CN(C(=O)c1ccc(NC(=O)Cc2ccc(NC(=O)C3CCCN(C(=O)C4CC4)C3)cc2)cc1)C1CCCC1 (stereo unspecified),-3,·,3,8,·
O=c1cc(-c2ccccc2Cl)c2c([nH]1)CCC2,67*,i,-6,-1,23
Cc1cnc(CN2CCc3c([nH]c4ccccc34)C2CC(C)C)[nH]1 (stereo unspecified),23,+,-9,-38,20
Cc1ccc(CNC(=O)c2ccc(S(=O)(=O)N3CCCC3)cc2)cc1,15,·,2,5,·
CCc1cccc(C)c1NC(=S)NCc1ccc2c(c1)cc(C)n2C,97*,i,50,-21,12
CCOC(=O)c1c(C)[nH]c(C)c1S(=O)(=O)NC1CCN(C(=O)OCC)CC1,-2,i,0,3,-4
O=c1[nH]ncc(NCc2ccc(Cl)cc2)c1Cl,-5,+,-1,-10,0
Cc1ccc(/C=C/C(=O)c2ccccc(=O)c2O)cc1C,4,+,-11,-10,66*
COc1ccc(OC)c(NC(=O)CSc2nc(=O)n(CCN3CCOCC3)c3c2CCCC3)c1,-1,·,2,-7,·
CN(C)c1cccc(O)c1,47*,·,6,-1,·
Cc1cc2cc(CNS(=O)(=O)c3ccccc3)ccc2n1C,44,i,32,37,18
COc1ccc(C2(c3ccc(OC)cc3)NC(=O)N(CC(=O)NC3CCCC3)C2=O)cc1,5,·,-1,-15,·
Cc1ccc2cc(CN(CC(C)C)S(=O)(=O)c3cccc4nonc34)c(=O)[nH]c2c1,9,i,-5,-18,-13
N#C/C(=C(/O)COC(=O)c1ccccc1O)c1nc2ccccc2s1,5,+,-8,-8,56
COc1cc(OC)cc(C(=O)OCC(=O)Nc2nnc(-c3ccccc3)o2)c1,7,·,5,8,·
SMILES,SKN-1 inh,PABP FP inh,MT1-MMP act inh,MLLE-PAM2 inh,eIF4H inh
Cc1cc(Cl)ccc1NC(=S)NC(C)(C)C,-4,i,1,40*,-2
Cc1c(C=O)c2ccccn2c1C(=O)c1ccccc1Cl,2,i,0,-3,-9
CC(=O)c1cccc(NC(=O)N2CCCC2C(=O)Nc2c(C)cccc2C)c1 (stereo unspecified),37*,i,-4,3,1
CC(=O)N1CCN(C(=O)c2ccc(-c3cccc(C(F)(F)F)c3)o2)CC1,30,·,1,28,·
O=C(NC(Cc1ccccc1)C(=O)O)/C(=C\c1ccccc1F)NC(=O)c1ccccc1 (stereo unspecified),-2,i,-1,3,-9
COc1cc(C(O)c2nc(-c3ccncc3)cs2)ccc1F (stereo unspecified),-6,·,-3,-8,·
O=C(COC(=O)/C=C/c1ccco1)Nc1ncc(C(F)(F)F)cc1Cl,19,+,-4,1,88*
